In PMC5188857 (Brazilian Journal of Medical and Biological Research, 2016):
Where “and” joins values, the source holds several entries; their conditions need not be identical. Identical values can stand only once. Like-named read-outs stand apart in the source and are kept apart here. Values belong to the molecule of their own block, whether it stands above or below them.

Legend:
[1] = Permeability on MDCK-MDR1 cell monolayer; type: in vitro ADME; conditions: dog; for Papp B→A at 129 min: MDCK-MDR1; for Papp A→B at 129 min: MDCK-MDR1, Papp apical to basolateral, MDCK-MDR1 monolayer, n=3
[2] = cited from earlier work
Plasma stability, human = type: in vitro ADME
Procedure, shortened: (§1)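 Test-compound-spiked rat or human plasma was incubated 6 h at 37°C. Percent recovery was then determined, reported as mean±SD, n=6.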

mice motor coordination = test: Rota-rod test; type: in vivo; conditions: 10 µg/kg iv, 3, 10 and 30 min after administration
Procedure, shortened: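 Adult male Swiss Webster mice (~40 g) were trained 1 day and 1 h before testing. Only those staying ≥1 min without falling were used. Test compound (10 µg/kg) or saline was given iv via the orbital plexus, 6 mice per group. At 3, 10 and 30 min, falls were counted over a 4-min observation, with latency to each fall recorded.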

mice = test: Acute toxicity test, single dose; type: in vivo; conditions: for Body temperature: 100 μg/kg ip
Procedure, shortened: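 Female Swiss Webster mice (25–30 g), 6 per condition, got a single ip dose of 100 μg/kg test compound, with saline controls. Behaviour, motor coordination, muscle tone, CNS and autonomic signs, water and food intake and lethality were scored during the first hour, at 2, 4 and 8 h, then daily to day 14. Anal-probe body temperature was taken before dosing and at 30 and 60 min.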

CYP3A4 = CYP3A4 (Homo sapiens, UniProt P08684); test: CYP inhibition in human liver microsomes; type: in vitro ADME
CYP3A4, sequence (P08684 whole entry): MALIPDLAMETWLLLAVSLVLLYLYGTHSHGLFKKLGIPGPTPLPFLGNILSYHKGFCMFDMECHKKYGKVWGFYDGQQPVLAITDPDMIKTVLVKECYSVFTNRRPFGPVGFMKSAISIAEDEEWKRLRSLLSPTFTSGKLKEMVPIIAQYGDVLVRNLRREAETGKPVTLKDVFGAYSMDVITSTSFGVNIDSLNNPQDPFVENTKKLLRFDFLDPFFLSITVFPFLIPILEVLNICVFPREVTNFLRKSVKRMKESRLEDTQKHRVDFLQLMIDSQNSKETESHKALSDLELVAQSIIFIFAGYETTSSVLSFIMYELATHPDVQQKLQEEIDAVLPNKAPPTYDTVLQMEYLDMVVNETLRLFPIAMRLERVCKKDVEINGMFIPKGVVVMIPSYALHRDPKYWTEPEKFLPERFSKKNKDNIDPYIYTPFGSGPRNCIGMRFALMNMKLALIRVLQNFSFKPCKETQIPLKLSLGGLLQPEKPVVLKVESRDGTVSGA

[3] = Plasma protein binding by equilibrium dialysis, human plasma; type: in vitro ADME; conditions: 10 µM, means±SD, n=6
Procedure, shortened: (§2)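 Equilibrium dialysis used plasma (human or rat) spiked with 10 µM test compound in the donor side against phosphate buffer in the acceptor side. Plates were sealed and incubated 6 h at 37°C, 60 rpm, 5% CO2. Diclofenac (5 µM) served as positive control. Bound percentage is given as mean±SD, n=6.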

MDCK-MDR1 cells = test: Permeability on MDCK-MDR1 cell monolayer; type: in vitro ADME; conditions: MDCK-MDR1 monolayer, n=3
P-gp = test: Permeability on MDCK-MDR1 cell monolayer; type: in vitro ADME; conditions: dog, MDCK-MDR1
Plasma stability, rat = type: in vitro ADME
Procedure, shortened: as §1

[4] = Plasma protein binding by equilibrium dialysis, rat plasma; type: in vitro ADME; conditions: 10 µM, means±SD, n=6
Procedure, shortened: as §2

rat hepatocytes = test: In vitro metabolism in rat hepatocytes; type: in vitro ADME; conditions: rat hepatocytes, 0.5 µM
[5] = In vitro metabolism in rat hepatocytes; type: in vitro ADME; conditions: rat, hepatocytes
[6] = In vitro metabolism in human hepatocytes; type: in vitro ADME; conditions: human, hepatocytes
human hepatocytes = test: In vitro metabolism in human hepatocytes; type: in vitro ADME; conditions: human hepatocytes, 0.5 µM, two separate experiments
Solubility at pH 7.4 = type: physicochemical; conditions: 50 mM sodium phosphate buffer
Procedure, shortened: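 Working stock was spiked into 50 mM sodium phosphate buffer, pH 7.4, and held 2 h; concentrations up to 100 µM were tested. Samples were centrifuged at 1,000 g for 20 min at room temperature. Supernatant was diluted 1:1 in acetonitrile and quantified by LC-MS/MS (phenyl column, positive-ion MRM, internal standard).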

[7] = In vitro metabolism in human liver microsomes; type: in vitro ADME
CYP2D6 = CYP2D6 (Homo sapiens, UniProt P10635); test: CYP profiling with purified isozyme; type: in vitro ADME; conditions: purified human CYP2D6 isozyme (Cypex)
CYP2D6, sequence (P10635 whole entry): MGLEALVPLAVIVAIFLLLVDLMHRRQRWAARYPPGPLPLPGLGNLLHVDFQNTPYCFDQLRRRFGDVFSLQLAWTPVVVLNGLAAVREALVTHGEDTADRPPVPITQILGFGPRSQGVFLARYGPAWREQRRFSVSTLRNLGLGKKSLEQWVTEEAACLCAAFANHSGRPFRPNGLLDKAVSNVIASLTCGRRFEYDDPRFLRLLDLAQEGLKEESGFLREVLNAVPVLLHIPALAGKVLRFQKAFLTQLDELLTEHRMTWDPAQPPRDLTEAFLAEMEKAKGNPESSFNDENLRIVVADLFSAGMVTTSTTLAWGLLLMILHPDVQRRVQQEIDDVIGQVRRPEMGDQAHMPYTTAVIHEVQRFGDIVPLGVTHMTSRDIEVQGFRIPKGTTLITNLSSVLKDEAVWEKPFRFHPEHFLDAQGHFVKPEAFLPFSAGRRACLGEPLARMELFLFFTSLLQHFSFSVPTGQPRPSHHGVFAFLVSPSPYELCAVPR
Procedure, shortened: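 Purified human recombinant CYP isozyme ([…]) was pre-incubated 10 min, then run with 0.5 µM test compound and 2 mM NADPH in phosphate buffer at 37°C. CYP-specific probe substrates were incubated separately. Parent loss over time was measured by LC-MS/MS. Half-life came from nonlinear regression to a first-order decay equation.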

[8] = In vitro metabolism in rat liver microsomes; type: in vitro ADME
[9] = single dose 100 μg/kg ip, 14 days observation

Papp B→A at 129 min [1]: 39.5 ± 2.8 ×10⁻⁶ cm/s
Papp A→B at 129 min [1]: 0.19 ± 0.05 ×10⁻⁶ cm/s
Compound: C=C[C@H]1C[N@@]2CC[C@H]1C[C@@H]2[C@@H](O)c1ccnc2ccc(OC)cc12 [quinidine, reference compound]

Compound: CCOc1ccccc1OCCN[C@H](C)Cc1ccc(OC)c(S(N)(=O)=O)c1 [tamsulosin]
Binding to human plasma proteins [2]: around 99%

Compound: COc1ccc(CCN2CCN(c3ccccc3OC)CC2)cc1OC.Cl [LDT5, 1-(2-methoxyphenyl)-4-[2-(3,4-dimethoxyphenyl)ethyl]piperazine monohydrochloride]
recovery at 6 h (Plasma stability, human): 91 ± 4%
Effect on motor coordination (rota-rod) (mice motor coordination): no acute effect on mice motor coordination
Body temperature (mice; 30 min after administration): 35.5±0.2 °C
Body temperature (mice; 60 min after administration): 35.17±0.31 °C
Changes in behavior (mice; [9]): no changes in behavior
Lethality (mice; [9]): no lethality
IC50 (CYP3A4): > 100 µM
IC50 (CYP3A4; read-out: IC50 CYP3A4, human liver microsomes, substrate testosterone): > 100 µM
Binding to plasma proteins [3]: 73±1%
Papp B→A at 129 min [1]: 32.4 ± 1.1 ×10⁻⁶ cm/s
Papp A→B at 129 min [1]: ~32 ×10⁻⁶ cm/s
Papp apical to basolateral (MDCK-MDR1 cells): 32.2±1.1 ×10^-6 cm/s
efflux ratio at 129 min (P-gp): 1
recovery at 6 h (Plasma stability, rat): 87 ± 4%
Binding to plasma proteins [4]: 80±2%
Intrinsic clearance (rat hepatocytes): > 2 mL·min^-1·g liver^-1
half-life at 0.5 µM [5]: 11 min
half-life at 0.5 µM [6]: 120 min
Intrinsic clearance (human hepatocytes): < 0.2 mL·min^-1·g liver^-1 and 0.22 mL·min^-1·g liver^-1
solubility at 2 h (Solubility at pH 7.4): ≥ 100 µM
half-life at 0.5 µM ([7]; both, human, liver microsomes): > 30 min
Intrinsic clearance ([7]; human liver microsomes, 0.5 µM): < 0.6 mL·min^-1·g liver^-1
half-life at 0.5 µM (CYP2D6): 5 min
half-life at 0.5 µM ([8]; male, Sprague Dawley, rat, liver microsomes): 10 min
Intrinsic clearance ([8]; rat liver microsomes, 0.5 µM, two separate experiments): 6.4 mL·min^-1·g liver^-1 and 6.7 mL·min^-1·g liver^-1
